Experimental data published in ChEMBL document CHEMBL3352237, “Synthesis and biological evaluation of novel peptide BF2 as an antibacterial agent against clinical isolates of vancomycin-resistant enterococci” (J Med Chem, 2014).

Columns and labels:
Enterococcus faecium [1] = assay: Antibacterial activity against vancomycin-resistant Enterococcus faecium clinical isolate 23/240 after overnight incubation by two-fold serial dilution method; type: functional
Enterococcus faecium [2] = assay: Antibacterial activity against vancomycin-resistant Enterococcus faecium clinical isolate 13246 after overnight incubation by two-fold serial dilution method; type: functional
Enterococcus faecium [3] = assay: Antibacterial activity against vancomycin-resistant Enterococcus faecium clinical isolate 16475 after overnight incubation by two-fold serial dilution method; type: functional
Enterococcus faecium [4] = assay: Bactericidal activity against vancomycin-resistant Enterococcus faecium clinical isolate […] after 24 hrs by two-fold serial dilution method; type: functional; conditions: isolate 27/1691, 24 h
Enterococcus [5] = assay: Antibacterial activity against vancomycin-resistant Enterococcus clinical isolate after 18 to 20 hrs by checkerboard titration method in presence of linezolid; type: functional
Enterococcus faecium [6] = assay: Antibacterial activity against vancomycin-resistant Enterococcus faecium clinical isolate 8/224 after overnight incubation by two-fold serial dilution method; type: functional
Enterococcus [7] = assay: Antibacterial activity against vancomycin-resistant Enterococcus ATCC 51299 after overnight incubation by two-fold serial dilution method; type: functional
Enterococcus faecium [8] = assay: Antibacterial activity against vancomycin-resistant Enterococcus faecium clinical isolate 30/48 after overnight incubation by two-fold serial dilution method; type: functional
Enterococcus faecalis [9] = assay: Bactericidal activity against vancomycin-resistant Enterococcus faecalis clinical isolate 5642 after 24 hrs by two-fold serial dilution method; type: functional; conditions: isolate 5642, 24 h
Enterococcus faecalis [10] = assay: Bactericidal activity against vancomycin-resistant Enterococcus faecalis clinical isolate 7077 after 24 hrs by two-fold serial dilution method; type: functional; conditions: isolate 7077, 24 h
Enterococcus faecalis [11] = assay: Bactericidal activity against vancomycin-resistant Enterococcus faecalis clinical isolate 7846 after 24 hrs by two-fold serial dilution method; type: functional; conditions: isolate 7846, 24 h
Enterococcus faecalis [12] = assay: Bactericidal activity against vancomycin-resistant Enterococcus faecalis clinical isolate 387702 after 24 hrs by two-fold serial dilution method; type: functional; conditions: isolate 387702, 24 h
Enterococcus [13] = assay: Bactericidal activity against […] after 24 hrs by two-fold serial dilution method; type: functional; conditions: ATCC 29212, 24 h
Enterococcus [14] = assay: Bactericidal activity against vancomycin-resistant Enterococcus ATCC 51299 after 24 hrs by two-fold serial dilution method; type: functional; conditions: ATCC 51299, 24 h
Enterococcus faecium [15] = assay: Bactericidal activity against vancomycin-resistant Enterococcus faecium clinical isolate 151495 after 24 hrs by two-fold serial dilution method; type: functional; conditions: isolate 151495, 24 h
Enterococcus faecium [16] = assay: Antibacterial activity against vancomycin-resistant Enterococcus faecium clinical isolate 14643 after overnight incubation by two-fold serial dilution method; type: functional
Enterococcus faecium [17] = assay: Bactericidal activity against vancomycin-resistant Enterococcus faecium clinical isolate 16115 after 24 hrs by two-fold serial dilution method; type: functional; conditions: isolate 16115, 24 h
Enterococcus [18] = assay: Bactericidal activity against vancomycin-resistant Enterococcus ATCC 29212 assessed as log reduction at 2 times MIC after 60 to 120 mins by serial dilution method; type: functional
In short: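 Time-kill assay: enterococci exposed to peptide at 2× MIC, with viable counts read as log10 CFU/mL over a 60–120 min exposure. Run on ATCC 29212 and a clinical isolate.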

Enterococcus faecium [19] = assay: Antibacterial activity against vancomycin-resistant Enterococcus faecium clinical isolate 147969 after overnight incubation by two-fold serial dilution method; type: functional
Enterococcus faecium [20] = assay: Bactericidal activity against vancomycin-resistant Enterococcus faecium clinical isolate 17301 after 24 hrs by two-fold serial dilution method; type: functional; conditions: isolate 17301, 24 h
Enterococcus [21] = assay: Antibacterial activity against Enterococcus infected in Wistar albino rat assessed as reduction in cell count at 3 times MIC, iv after 1 hr relative to control; type: functional; design: scale not given: the % may be the effect or the level left
In short: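 Female Wistar albino rats, 40−45 days old, 125−150 g, 5 groups of 3. Enterococci were grown to log phase in MH broth, centrifuged at 1000g for 15 min, and diluted in PBS to 4 × 10^6 CFU/mL. Rats were inoculated i.v. and treated i.v. 1 h later with 12.5, 25 or 37.5 mg/kg peptide, PBS vehicle, or linezolid 25 mg/kg. Tail-vein blood taken 1 h post-treatment was plated on blood agar, incubated overnight at 37 °C, and colonies counted.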

Enterococcus faecalis [22] = assay: Antibacterial activity against vancomycin-resistant Enterococcus faecalis clinical isolate 22626 after overnight incubation by two-fold serial dilution method; type: functional
Enterococcus faecalis [23] = assay: Bactericidal activity against vancomycin-resistant Enterococcus faecalis clinical isolate 5648 after 24 hrs by two-fold serial dilution method; type: functional; conditions: isolate 5648, 24 h
[24] = Hemolytic activity against human RBC at MIC after 1 hr by spectrophotometry; type: ADME, cell-based; conditions: erythrocyte
Enterococcus faecalis [25] = assay: Antibacterial activity against vancomycin-resistant Enterococcus faecalis clinical isolate 5814 after overnight incubation by two-fold serial dilution method; type: functional
Enterococcus faecium [26] = assay: Bactericidal activity against vancomycin-resistant Enterococcus faecium clinical isolate 147969 after 24 hrs by two-fold serial dilution method; type: functional; conditions: isolate 147969, 24 h
Enterococcus faecium [27] = assay: Antibacterial activity against vancomycin-resistant Enterococcus faecium clinical isolate 151495 after overnight incubation by two-fold serial dilution method; type: functional
Enterococcus faecium [28] = assay: Bactericidal activity against vancomycin-resistant Enterococcus faecium clinical isolate 23/240 after 24 hrs by two-fold serial dilution method; type: functional; conditions: isolate 23/240, 24 h
Enterococcus [29] = assay: Antibacterial activity against Enterococcus infected in iv dosed Wistar albino rat assessed as reduction in cell count after 1 hr relative to control; type: functional, organism-based
In short: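 Female Wistar albino rats, 40−45 days old, 125−150 g, 5 groups of 3. Enterococci grown in MH broth to log phase, spun at 1000g for 15 min, diluted in PBS to 4 × 10^6 CFU/mL and inoculated i.v. Treatment i.v. 1 h later at 12.5, 25 or 37.5 mg/kg. Vehicle was 0.1 mL PBS i.v.; linezolid 25 mg/kg i.v. was the positive control. Tail-vein blood taken 1 h after treatment, plated on blood agar, incubated at 37 °C in ambient air overnight, and colonies counted.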

Enterococcus faecium [30] = assay: Antibacterial activity against vancomycin-resistant Enterococcus faecium clinical isolate 7/27 after overnight incubation by two-fold serial dilution method; type: functional
Enterococcus faecium [31] = assay: Bactericidal activity against vancomycin-resistant Enterococcus faecium clinical isolate 29/203 after 24 hrs by two-fold serial dilution method; type: functional; conditions: isolate 29/203, 24 h
Enterococcus faecium [32] = assay: Antibacterial activity against vancomycin-resistant Enterococcus faecium clinical isolate 27/221 after overnight incubation by two-fold serial dilution method; type: functional
Enterococcus faecium [33] = assay: Antibacterial activity against vancomycin-resistant Enterococcus faecium clinical isolate 5396 after overnight incubation by two-fold serial dilution method; type: functional
Enterococcus faecium [34] = assay: Antibacterial activity against vancomycin-resistant Enterococcus faecium clinical isolate 31176 after overnight incubation by two-fold serial dilution method; type: functional
Enterococcus faecalis [35] = assay: Antibacterial activity against vancomycin-resistant Enterococcus faecalis clinical isolate 27728 after overnight incubation by two-fold serial dilution method; type: functional
Enterococcus faecium [36] = assay: Antibacterial activity against vancomycin-resistant Enterococcus faecium clinical isolate 6/22 after overnight incubation by two-fold serial dilution method; type: functional
Enterococcus faecium [37] = assay: Bactericidal activity against vancomycin-resistant Enterococcus faecium clinical isolate 6/22 after 24 hrs by two-fold serial dilution method; type: functional; conditions: isolate 6/22, 24 h
Enterococcus faecium [38] = assay: Bactericidal activity against vancomycin-resistant Enterococcus faecium clinical isolate 15/213 after 24 hrs by two-fold serial dilution method; type: functional; conditions: isolate 15/213, 24 h
Enterococcus faecium [39] = assay: Bactericidal activity against vancomycin-resistant Enterococcus faecium clinical isolate 16475 after 24 hrs by two-fold serial dilution method; type: functional; conditions: isolate 16475, 24 h

Question: With H-RWRLLLLKKH-OH as the substance, how does the MIC (Enterococcus faecium [1]) read?
Answer: Its MIC is 12.5 µg/mL.

Question: What about the MIC (Enterococcus faecium [2]) of the same substance?
Answer: The MIC was 12.5 µg/mL.

Question: And the MIC (Enterococcus faecium [3])?
Answer: The MIC was 12.5 µg/mL.

Question: And the MBC (Enterococcus faecium [4])?
Answer: The MBC was 25 µg/mL.

Question: What about the “fractional inhibitory concentration index (FICI)” value (Enterococcus [5]) of the same substance?
Answer: The value was 2.

Question: And the MIC (Enterococcus faecium [6])?
Answer: Its MIC is 12.5 µg/mL.

Question: What about the MIC (Enterococcus [7]) of the same substance?
Answer: The MIC was 25 µg/mL.

Question: What about the MIC (Enterococcus faecium [8]) of the same substance?
Answer: The MIC was 12.5 µg/mL.

Question: What about the MBC (Enterococcus faecalis [9]) of the same substance?
Answer: Its MBC is 25 µg/mL.

Question: What about the MBC (Enterococcus faecalis [10]) of the same substance?
Answer: The MBC was 25 µg/mL.

Question: What about the MBC (Enterococcus faecalis [11]) of the same substance?
Answer: The MBC was 25 µg/mL.

Question: And the MBC (Enterococcus faecalis [12])?
Answer: Its MBC is 25 µg/mL.

Question: And the MBC (Enterococcus [13])?
Answer: The MBC was 25 µg/mL.

Question: And the MBC (Enterococcus [14])?
Answer: The MBC was 25 µg/mL.

Question: What about the MBC (Enterococcus faecium [15]) of the same substance?
Answer: Its MBC is 25 µg/mL.

Question: And the MIC (Enterococcus faecium [16])?
Answer: The MIC was 6.25 µg/mL.

Question: And the MBC (Enterococcus faecium [17])?
Answer: The MBC was 25 µg/mL.

Question: And the MBC (Enterococcus [18])?
Answer: The MBC was 25 µg/mL.

Question: What about the MIC (Enterococcus faecium [19]) of the same substance?
Answer: Its MIC is 12.5 µg/mL.

Question: And the MBC (Enterococcus faecium [20])?
Answer: The MBC was 25 µg/mL.

Question: What about the Activity (Enterococcus [21]) of the same substance?
Answer: The Activity was 82%.

Question: What about the MIC (Enterococcus faecalis [22]) of the same substance?
Answer: Its MIC is 12.5 µg/mL.

Question: What about the MBC (Enterococcus faecalis [23]) of the same substance?
Answer: The MBC was 25 µg/mL.

Question: And the Activity [24]?
Answer: Its Activity is “Non-toxic”.

Question: What about the MIC (Enterococcus faecalis [25]) of the same substance?
Answer: The MIC was 12.5 µg/mL.

Question: And the MBC (Enterococcus faecium [26])?
Answer: The MBC was 25 µg/mL.

Question: And the MIC (Enterococcus faecium [27])?
Answer: The MIC was 6.25 µg/mL.

Question: And the MBC (Enterococcus faecium [28])?
Answer: Its MBC is 25 µg/mL.

Question: What about the Activity (Enterococcus [29]) of the same substance?
Answer: The Activity was “Dose-dependent effect”.

Question: And the MIC (Enterococcus faecium [30])?
Answer: Its MIC is 12.5 µg/mL.

Question: What about the MBC (Enterococcus faecium [31]) of the same substance?
Answer: The MBC was 25 µg/mL.

Question: What about the MIC (Enterococcus faecium [32]) of the same substance?
Answer: Its MIC is 12.5 µg/mL.

Question: And the MIC (Enterococcus faecium [33])?
Answer: The MIC was 6.25 µg/mL.

Question: What about the MIC (Enterococcus faecium [34]) of the same substance?
Answer: Its MIC is 6.25 µg/mL.

Question: What about the MIC (Enterococcus faecalis [35]) of the same substance?
Answer: The MIC was 6.25 µg/mL.

Question: And the MIC (Enterococcus faecium [36])?
Answer: The MIC was 12.5 µg/mL.

Question: And the MBC (Enterococcus faecium [37])?
Answer: Its MBC is 25 µg/mL.

Question: And the MBC (Enterococcus faecium [38])?
Answer: The MBC was 25 µg/mL.

Question: What about the MBC (Enterococcus faecium [39]) of the same substance?
Answer: Its MBC is 25 µg/mL.
